Results published in ChEMBL document CHEMBL1143122, “Novel analogs of D-e-MAPP and B13. Part 1: synthesis and evaluation as potential anticancer agents” (Bioorg Med Chem, 2008).

Experiments:
[1] = Antiproliferative activity against human HL60(TB) cells after 48 hrs; type: functional, HL-60(TB); conditions: HL-60, 48 h; for TGI: read-out: Log TGI (converted)
Procedure, shortened: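 NCI 60-line panel screen: cells grown in RPMI 1640 with 5% fetal bovine serum and 2 mM L-glutamine, plated at 5,000–40,000 cells/well by doubling time, and preincubated 24 h at 37 °C in 5% CO2. Drugs were solubilised in DMSO at 400-fold the final maximum and tested at five 10-fold dilutions from 10−4 to 10−8 M for 48 h. Net protein was read spectrophotometrically, and the concentration giving 50% reduction was reported as log10 GI50.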

[2] = test system: A498; assay: Antiproliferative activity against human A498 cells after 48 hrs; type: functional; conditions: A498, 48 h; for CC50: read-out: Log LC50 (the source's name) (converted); for TGI: read-out: Log TGI (converted)
Procedure, shortened: (§1)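 NCI 60-cell screen. Cells were grown in RPMI 1640 with 5% FBS and 2 mM L-glutamine, then plated at 5,000–40,000 cells/well according to doubling time and preincubated for 24 h at 37 °C in 5% CO2. Compounds were dissolved in DMSO at 400× the top final concentration and tested at five 10-fold dilutions from 10−4 to 10−8 M for 48 h. Growth was read spectrophotometrically; GI50 is 50% net protein reduction.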

[3] = test system: NCI-H23; assay: Antiproliferative activity against human NCI-H23 cells after 48 hrs; type: functional; conditions: NCI-H23, 48 h; for CC50: read-out: Log LC50 (the source's name) (converted); for TGI: read-out: Log TGI (converted); procedure, shortened: as §1
[4] = test system: TK-10; assay: Antiproliferative activity against human TK10 cells after 48 hrs; type: functional; conditions: TK-10, 48 h; for CC50: read-out: Log LC50 (the source's name) (converted); for TGI: read-out: Log TGI (converted)
Procedure, shortened: (§2)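 NCI 60-cell-line screen. Lines grown in RPMI 1640 with 5% fetal bovine serum and 2 mM L-glutamine, plated at 5,000–40,000 cells/well according to doubling time, left 24 h at 37 °C in 5% CO2. Drug stocks in DMSO at 400-fold the top final concentration. Five 10-fold dilutions, 10−4 to 10−8 M, incubated 48 h. Growth read spectrophotometrically as net protein; GI50 taken as 50% reduction.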

[5] = test system: SN12C; assay: Antiproliferative activity against human SN12C cells after 48 hrs; type: functional; conditions: for TGI: read-out: Log TGI (converted); procedure, shortened: as §1
[6] = test system: RXF 393; assay: Antiproliferative activity against human RXF393 cells after 48 hrs; type: functional; conditions: RXF 393, 48 h; for CC50: read-out: Log LC50 (the source's name) (converted); for TGI: read-out: Log TGI (converted); procedure, shortened: as §1
[7] = test system: OVCAR-8; assay: Antiproliferative activity against human OVCAR8 cells after 48 hrs; type: functional; conditions: OVCAR-8, 48 h; for TGI: read-out: Log TGI (converted); procedure, shortened: as §1
[8] = test system: COLO 205; assay: Antiproliferative activity against human COLO205 cells after 48 hrs; type: functional; conditions: COLO 205, 48 h; for TGI: read-out: Log TGI (converted); procedure, shortened: as §1
[9] = test system: OVCAR-5; assay: Antiproliferative activity against human OVCAR5 cells after 48 hrs; type: functional; conditions: OVCAR-5, 48 h; for CC50: read-out: Log LC50 (the source's name) (converted); for TGI: read-out: Log TGI (converted); procedure, shortened: as §1
[10] = test system: BT-549; assay: Antiproliferative activity against human BT549 cells after 48 hrs; type: functional; conditions: BT-549, 48 h; for TGI: read-out: Log TGI (converted); procedure, shortened: as §1
[11] = test system: HCT-116; assay: Antiproliferative activity against human HCT116 cells after 48 hrs; type: functional; conditions: HCT-116, 48 h; for TGI: read-out: Log TGI (converted); procedure, shortened: as §1
[12] = test system: SK-MEL-2; assay: Antiproliferative activity against human SKMEL2 cells after 48 hrs; type: functional; conditions: SK-MEL-2, 48 h; for TGI: read-out: Log TGI (converted); procedure, shortened: as §1
[13] = test system: 786-0; assay: Antiproliferative activity against human 786-0 cells after 48 hrs; type: functional; conditions: 786-0, 48 h; for CC50: read-out: Log LC50 (the source's name) (converted); for TGI: read-out: Log TGI (converted); procedure, shortened: as §1
[14] = Antiproliferative activity against human NCI-ADR-RES cells after 48 hrs; type: functional; conditions: for TGI: read-out: Log TGI (converted); procedure, shortened: as §1
[15] = test system: CAKI-1; assay: Antiproliferative activity against human CAKI1 cells after 48 hrs; type: functional; conditions: CAKI-1, 48 h; for CC50: read-out: Log LC50 (the source's name) (converted); for TGI: read-out: Log TGI (converted); procedure, shortened: as §1
[16] = test system: HCT-15; assay: Antiproliferative activity against human HCT15 cells after 48 hrs; type: functional; conditions: Homo sapiens, HCT-15, 48 h; for TGI: read-out: Log TGI (converted); procedure, shortened: as §1
[17] = test system: MOLT-4; assay: Antiproliferative activity against human MOLT4 cells after 48 hrs; type: functional; conditions: MOLT-4, 48 h; for TGI: read-out: Log TGI (converted); procedure, shortened: as §1
[18] = test system: NCI-H226; assay: Antiproliferative activity against human NCI-H226 cells after 48 hrs; type: functional; conditions: NCI-H226, 48 h; for CC50: read-out: Log LC50 (the source's name) (converted); for TGI: read-out: Log TGI (converted); procedure, shortened: as §1
[19] = test system: RPMI-8226; assay: Antiproliferative activity against human RPMI8226 cells after 48 hrs; type: functional; conditions: RPMI-8226, 48 h; for CC50: read-out: Log LC50 (the source's name) (converted); for TGI: read-out: Log TGI (converted); procedure, shortened: as §1
[20] = test system: MCF7; assay: Drug level in human MCF7 cells at 10 uM per 10^6 cells after 0.5 hrs; type: ADME, cell-based; conditions: mcf7, 0.5 h
Procedure, shortened: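 MCF7 cells kept in RPMI 1640 with 10% fetal calf serum at 37 °C, 5% CO2, then treated with 10 μM analog. Intracellular analog measured over time by HPLC-MS in positive-ion MRM mode. Quantified against calibration curves made by spiking an artificial matrix with standards plus internal standard, using analyte/IS peak-area ratios and linear regression. Reported as pmol per 1×10^6 cells.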

[21] = test system: UACC-62; assay: Antiproliferative activity against human UACC62 cells after 48 hrs; type: functional; conditions: UACC-62, 48 h; for TGI: read-out: Log TGI (converted); procedure, shortened: as §2
[22] = test system: SF-295; assay: Antiproliferative activity against human SF295 cells after 48 hrs; type: functional; conditions: SF-295, 48 h; for TGI: read-out: Log TGI (converted); procedure, shortened: as §1
[23] = test system: NCI-H322M; assay: Antiproliferative activity against human NCI-H322M cells after 48 hrs; type: functional; conditions: for CC50: read-out: Log LC50 (the source's name) (converted); for TGI: read-out: Log TGI (converted); procedure, shortened: as §1
[24] = test system: Malme-3M; assay: Antiproliferative activity against human MALME3M cells after 48 hrs; type: functional; conditions: for TGI: read-out: Log TGI (converted); procedure, shortened: as §1
[25] = test system: MDA-MB-231; assay: Antiproliferative activity against human MDA-MB-231 cells after 48 hrs; type: functional; conditions: MDA-MB-231, 48 h; for TGI: read-out: Log TGI (converted); procedure, shortened: as §1
[26] = test system: NCI-H460; assay: Antiproliferative activity against human NCI-H460 cells after 48 hrs; type: functional; conditions: NCI-H460, 48 h; for TGI: read-out: Log TGI (converted); procedure, shortened: as §1
[27] = read-out: Log LC50 (the source's name) (converted)

CCCCCCCCCCCCCCN[C@H](C)[C@@H](O)c1ccccc1.Cl
GI50 [1]: 0.0871 µM
LC50 [1]: 6.61 µM
TGI [1]: 2.51 µM
GI50 [2]: 3.16 µM
CC50 [2]: 74.1 µM
TGI [2]: 6.46 µM
GI50 [3]: 2.14 µM
CC50 [3]: 7.94 µM
TGI [3]: 4.07 µM
GI50 [4]: 1.86 µM
CC50 [4]: 5.75 µM
TGI [4]: 3.31 µM
GI50 [5]: 1.78 µM
LC50 (50% net cell kill) [5]: 6.76 µM
TGI [5]: 3.47 µM
GI50 [6]: 1.38 µM
CC50 [6]: 5.5 µM
TGI [6]: 2.75 µM
GI50 [7]: 1.82 µM
TGI [7]: 3.8 µM
GI50 [8]: 1.91 µM
CC50 [8, 27]: 6.17 µM
TGI [8]: 3.39 µM
GI50 [9]: 2 µM
CC50 [9]: 6.17 µM
TGI [9]: 3.47 µM
GI50 [10]: 1.12 µM
LC50 [10]: 5.01 µM
TGI [10]: 2.4 µM
GI50 [11]: 1.86 µM
LC50 [11]: 5.75 µM
TGI [11]: 3.24 µM
GI50 [12]: 2 µM
LC50 [12]: 8.13 µM
TGI [12]: 3.98 µM
GI50 [13]: 1.74 µM
CC50 [13]: 5.75 µM
TGI [13]: 3.16 µM
GI50 [14]: 1.82 µM
TGI [14]: 3.55 µM
GI50 [15]: 1.95 µM
CC50 [15]: 5.75 µM
TGI [15]: 3.39 µM
GI50 [16]: 1.82 µM
LC50 [16]: 5.89 µM
TGI [16]: 3.24 µM
GI50 [17]: 0.871 µM
LC50 [17]: 4.9 µM
TGI [17]: 2.19 µM
GI50 [18]: 1.86 µM
CC50 [18]: 7.08 µM
TGI [18]: 3.63 µM
GI50 [19]: 3.39 µM
CC50 [19]: 7.24 µM
TGI [19]: 3.63 µM
Drug uptake [20]: 3600 pmol
GI50 [21]: 1.82 µM
LC50 [21]: 6.61 µM
TGI [21]: 3.47 µM
GI50 [22]: 1.82 µM
LC50 [22]: 6.17 µM
TGI [22]: 3.39 µM
GI50 [23]: 1.91 µM
CC50 [23]: 5.89 µM
TGI [23]: 3.31 µM
GI50 [24]: 1.95 µM
LC50 [24]: 6.03 µM
TGI [24]: 3.39 µM
GI50 [25]: 1.74 µM
LC50 (50% lethal concentration) [25]: 6.46 µM
TGI [25]: 3.39 µM
GI50 [26]: 1.78 µM
CC50 [26, 27]: 6.17 µM
TGI [26]: 3.31 µM

CCCCCCCCCCCCCCN[C@H](CO)[C@H](O)c1ccc([N+](=O)[O-])cc1.Cl
GI50 [1]: 2.04 µM
LC50 [1]: 15.1 µM
TGI [1]: 4.79 µM
GI50 [2]: 6.76 µM
CC50 [2]: 93.3 µM
TGI [2]: 26.9 µM
GI50 [3]: 14.5 µM
CC50 [3]: 83.2 µM
TGI [3]: 34.7 µM
GI50 [4]: 10.5 µM
CC50 [4]: 66.1 µM
TGI [4]: 26.3 µM
GI50 [5]: 2.19 µM
LC50 (50% net cell kill) [5]: > 100 µM
TGI [5]: 4.79 µM
GI50 [6]: 1.82 µM
CC50 [6]: 8.32 µM
TGI [6]: 3.89 µM
GI50 [7]: 2.29 µM
CC50 [7, 27]: > 100 µM
TGI [7]: 5.62 µM
GI50 [8]: 1.78 µM
TGI [8]: 3.55 µM
GI50 [9]: 3.72 µM
CC50 [9]: 72.4 µM
TGI [9]: 14.1 µM
GI50 [10]: 1.51 µM
LC50 [10]: 5.62 µM
TGI [10]: 2.88 µM
GI50 [11]: 1.95 µM
LC50 [11]: 6.17 µM
TGI [11]: 3.47 µM
GI50 [12]: 3.31 µM
LC50 [12]: > 100 µM
TGI [12]: 8.13 µM
GI50 [13]: 1.62 µM
CC50 [13]: 5.75 µM
TGI [13]: 3.09 µM
GI50 [14]: 2.04 µM
LC50 [14]: 8.91 µM
TGI [14]: 4.27 µM
GI50 [15]: 7.59 µM
CC50 [15]: 67.6 µM
TGI [15]: 24 µM
GI50 [16]: 1.86 µM
TGI [16]: 3.47 µM
GI50 [17]: 1.62 µM
LC50 [17]: 7.59 µM
TGI [17]: 3.55 µM
GI50 [18]: 10.5 µM
CC50 [18]: 100 µM
TGI [18]: 34.7 µM
GI50 [19]: 2.19 µM
CC50 [19]: > 100 µM
TGI [19]: 4.68 µM
Drug uptake [20]: 3600 pmol
GI50 [21]: 6.46 µM
LC50 [21]: 75.9 µM
TGI [21]: 24 µM
GI50 [22]: 2.24 µM
LC50 [22]: 9.77 µM
TGI [22]: 4.68 µM
GI50 [23]: 4.79 µM
CC50 [23]: 42.7 µM
TGI [23]: 14.8 µM
GI50 [24]: 2.45 µM
LC50 [24]: 9.55 µM
TGI [24]: 4.9 µM
GI50 [25]: 2 µM
LC50 (50% lethal concentration) [25]: 7.76 µM
TGI [25]: 3.89 µM
GI50 [26]: 1.91 µM
TGI [26]: 3.55 µM
